Source: ChEMBL document CHEMBL1955770, “Inhibition of S/G2 phase CDK4 reduces mitotic fidelity” (J Biol Chem, 2006)
Activity calls are given as the source filed them. No cut-off for these calls is given here.

Legend:
NCI-H460 [1] = experiment: Toxicity in human H460a cells at 8 uM by MTT assay; assay type: cell-based; conditions: nci-h460, 8 µM
HeLa [2] = experiment: Cell cycle arrest at G2 phase in human HeLa cells at 2 uM treated at early S phase measured after 6-14 hr post thymidine-synchrony release by immunoblot method relative to untreated control
HCT-116 = experiment: Cell cycle arrest in Rb-competent human HCT116 cells assessed as accumulation at S phase at 3 times IC90 after 24 hrs using BrdUrd staining by FACS analysis (Rvb =38 %); assay type: functional
HeLa [3] = experiment: Cell cycle arrest in Rb-deficient human HeLa cells assessed as accumulation at G2/M phase at 2 uM after 24 hrs by FACS analysis; assay type: functional
Summary of the method: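 Ethanol-fixed cells stained with propidium iodide/RNase A, DNA content read by FACS, phase and sub-diploid fractions calculated with ModFit.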

A2058 [4] = experiment: Cell cycle arrest in human A2058 cells assessed as accumulation at G2/M phase at 2 uM treated 1 hr and measured 8 hr post double hydroxyurea-synchrony release using propidium iodide staining by FACS analysis (reference value: 48 %); assay type: functional
HeLa [5] = experiment: Decrease in survivin protein expression in human HeLa cells at 2 uM measured 14 hr post thymidine-synchrony release by immunoblot analysis; assay type: functional, cell-based
Summary of the method: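 Synchronized HeLa cells given 2 μM CDK4 inhibitor in early S phase and harvested at set times post-release. Lysed in supplemented NETN buffer on ice for 20 min. Lysates run on SDS-PAGE and immunoblotted for survivin, borealin and other chromosomal passenger proteins, with ECL detection. Cyclin D3 served as loading control.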

[6] = biological target: Cyclin-dependent kinase 4 (Homo sapiens) (UniProt P11802); experiment: Inhibition of CDK4-mediated Rb phosphorylation at ser 795 in human HCT116 cells at IC90 after 24 hrs by immunoblot analysis; assay type: cell-based; conditions: HCT-116
Chain of Cyclin-dependent kinase 4 (Homo sapiens) (P11802 whole entry): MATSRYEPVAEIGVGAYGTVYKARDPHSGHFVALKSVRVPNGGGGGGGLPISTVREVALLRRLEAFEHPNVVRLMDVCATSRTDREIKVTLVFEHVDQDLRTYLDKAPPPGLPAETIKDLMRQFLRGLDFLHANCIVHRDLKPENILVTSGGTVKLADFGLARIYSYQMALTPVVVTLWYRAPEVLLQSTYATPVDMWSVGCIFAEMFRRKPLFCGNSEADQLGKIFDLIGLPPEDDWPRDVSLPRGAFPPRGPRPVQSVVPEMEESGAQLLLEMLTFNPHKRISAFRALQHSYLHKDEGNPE
Summary of the method: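 Asynchronous HCT-116 cells (DMEM, 3 mM HEPES, 10% serum, 37 °C, 5% CO₂) were given increasing inhibitor doses for 4 or 24 h. Lysis in NETN with phosphatase and protease inhibitors, then SDS-PAGE, nitrocellulose transfer and immunoblot for phospho-Rb (Ser-795) with HRP secondary and chemiluminescence.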

HeLa [7] = experiment: Cell cycle arrest in human HeLa cells assessed as accumulation at S phase at 2 uM treated 4 hr and measured 10 hr post double thymidine-synchrony release using propidium iodide staining by FACS analysis (reference value: 1 %); assay type: functional
Summary of the method: (§1)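 Cells harvested at set times post-release, fixed in 70% ethanol, stained with 5 μg/ml propidium iodide plus 0.5 mg/ml RNase A, and analysed by flow cytometry. Cell-cycle phase fractions calculated by ModFit.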

MDA-MB-453 = experiment: Toxicity in human MDA-MB-453 cells at 8 uM by MTT assay; assay type: cell-based; conditions: mda-mb-453, 8 µM
[8] = biological target: Hepatocyte growth factor receptor (Homo sapiens, UniProt P08581); experiment: Inhibition of c-Met using fluorescent substrate by IMAP assay
Chain of Hepatocyte growth factor receptor (P08581 whole entry): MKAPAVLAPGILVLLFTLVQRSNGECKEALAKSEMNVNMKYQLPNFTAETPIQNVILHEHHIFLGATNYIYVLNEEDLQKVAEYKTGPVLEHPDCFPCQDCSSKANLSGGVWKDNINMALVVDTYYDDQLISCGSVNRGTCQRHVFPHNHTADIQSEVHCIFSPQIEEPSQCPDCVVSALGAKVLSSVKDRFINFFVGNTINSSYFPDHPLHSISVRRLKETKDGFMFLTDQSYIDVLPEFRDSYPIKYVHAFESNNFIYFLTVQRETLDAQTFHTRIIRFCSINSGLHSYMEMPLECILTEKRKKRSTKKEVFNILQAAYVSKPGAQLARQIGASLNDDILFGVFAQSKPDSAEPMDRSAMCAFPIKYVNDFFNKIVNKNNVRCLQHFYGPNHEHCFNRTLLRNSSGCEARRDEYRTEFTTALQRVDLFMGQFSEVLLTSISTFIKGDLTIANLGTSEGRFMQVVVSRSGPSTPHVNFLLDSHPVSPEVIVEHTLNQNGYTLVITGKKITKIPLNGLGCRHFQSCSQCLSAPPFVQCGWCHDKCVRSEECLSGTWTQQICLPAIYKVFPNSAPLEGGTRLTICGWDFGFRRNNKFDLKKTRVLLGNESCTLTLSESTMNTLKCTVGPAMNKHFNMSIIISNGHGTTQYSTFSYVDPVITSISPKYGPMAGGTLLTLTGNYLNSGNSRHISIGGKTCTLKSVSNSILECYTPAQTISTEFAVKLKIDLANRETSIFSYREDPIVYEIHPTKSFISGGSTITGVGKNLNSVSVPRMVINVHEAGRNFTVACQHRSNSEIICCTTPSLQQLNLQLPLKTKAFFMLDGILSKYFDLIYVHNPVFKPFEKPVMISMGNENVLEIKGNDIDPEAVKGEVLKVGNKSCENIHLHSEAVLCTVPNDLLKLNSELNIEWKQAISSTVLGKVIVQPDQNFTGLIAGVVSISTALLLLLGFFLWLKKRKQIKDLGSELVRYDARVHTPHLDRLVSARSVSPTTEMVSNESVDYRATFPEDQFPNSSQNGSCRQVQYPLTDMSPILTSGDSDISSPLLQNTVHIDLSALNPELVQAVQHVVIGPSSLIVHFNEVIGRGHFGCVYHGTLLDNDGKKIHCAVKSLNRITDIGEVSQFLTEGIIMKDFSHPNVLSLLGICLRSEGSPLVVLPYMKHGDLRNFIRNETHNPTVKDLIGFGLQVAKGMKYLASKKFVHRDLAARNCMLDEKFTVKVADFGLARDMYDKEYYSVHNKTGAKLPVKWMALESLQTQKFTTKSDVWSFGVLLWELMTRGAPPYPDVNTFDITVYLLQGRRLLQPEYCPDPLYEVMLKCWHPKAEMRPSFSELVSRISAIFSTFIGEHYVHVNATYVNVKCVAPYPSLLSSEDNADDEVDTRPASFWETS
Summary of the method: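 Run in-house using IMAP: phosphorylated fluorescent peptide substrate binds preferentially to immobilized metal beads, which quantifies kinase activity. ATP at 3× the Km of each enzyme.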

HeLa [9] = experiment: Cell cycle arrest in human HeLa cells assessed as accumulation at G1 phase at 2 uM treated 4 hr and measured 10 hr post double thymidine-synchrony release using propidium iodide staining by FACS analysis (reference value: 68 %); assay type: functional
[10] = Cell cycle arrest in human SK-MEL-13 cells assessed as effect on G2/M phase progression at 2 uM treated 6 hr post double hydroxyurea-synchrony release using propidium iodide staining by FACS analysis; assay type: functional, cell-based
HeLa [11] = experiment: Cell cycle arrest in human HeLa cells assessed as accumulation at G1 phase at 2 uM treated 6 hr and measured 10 hr post double thymidine-synchrony release using propidium iodide staining by FACS analysis (reference value: 68 %); assay type: functional
HeLa [12] = experiment: Cell cycle arrest at G2 phase in human HeLa cells assessed as effect on cyclin A accumulation at 2 uM treated at early S phase measured after 6-14 hr post thymidine-synchrony release by immunoblot method; assay type: functional, cell-based
[13] = Cell cycle arrest in human SK-MEL-13 cells assessed as accumulation at G1 phase at 2 uM treated 1 hr and measured 10 hr post double hydroxyurea-synchrony release using propidium iodide staining by FACS analysis (reference value: 14 %); assay type: functional, cell-based
Summary of the method: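 SK-Mel-13 cells synchronized with 2 mM hydroxyurea, then treated with 2 μM CDK4 inhibitor or left untreated 1 h after release. Harvested at indicated times post-release, ethanol-fixed, propidium iodide/RNase stained, and DNA content read by FACS. Proportions of G1, S and G2/M cells derived with ModFit.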

A2058 [14] = experiment: Cell cycle arrest in human A2058 cells assessed as effect on G2/M phase progression at 2 uM treated 6 hr post double hydroxyurea-synchrony release using propidium iodide staining by FACS analysis; assay type: functional, cell-based
HeLa [15] = experiment: Cell cycle arrest in synchronized human HeLa cells assessed as re-joining to form single binuclear cells at 2 uM by time-lapse microscopy; assay type: functional, cell-based
A2058 [16] = experiment: Cell cycle arrest in human A2058 cells assessed as time taken to reach peak mitosis at 2 uM treated 1 hr and post double hydroxyurea-synchrony release using propidium iodide staining by FACS analysis; assay type: functional
SW480 = experiment: Antiproliferative activity against human SW480 cells assessed as inhibition of S phase after 48 hrs by MTT assay; assay type: functional, cell-based; conditions: SW480, 48 h
Summary of the method: (§2)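 Cells grown in DMEM with 3 mM HEPES and 10% Serum Supreme at 37 °C, 5% CO2. Proliferation read by MTT assay 48 h after drug addition; IC50 given as mean of two separate determinations, each in duplicate.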

HeLa [17] = experiment: Cell cycle arrest in human HeLa cells assessed as accumulation at S phase at 2 uM treated 2 hr and measured 10 hr post double thymidine-synchrony release using propidium iodide staining by FACS analysis (reference value: 1 %); assay type: functional; summary of the method: as §1
HeLa [18] = experiment: Cell cycle arrest in human HeLa cells assessed as accumulation at G1 phase at 2 uM treated 6 hr and measured 8 hr post double thymidine-synchrony release using propidium iodide staining by FACS analysis (reference value: 6 %); assay type: functional
NCI-H460 [19] = experiment: Antiproliferative activity against human H460a cells assessed as inhibition of S phase after 48 hrs by MTT assay; assay type: functional, cell-based; conditions: NCI-H460, 48 h; summary of the method: as §2
[20] = biological target: Serine/threonine-protein kinase PAK 4 (Homo sapiens) (UniProt O96013); experiment: Inhibition of PAK4 at 1 uM
Chain of Serine/threonine-protein kinase PAK 4 (Homo sapiens) (O96013 whole entry, looked up): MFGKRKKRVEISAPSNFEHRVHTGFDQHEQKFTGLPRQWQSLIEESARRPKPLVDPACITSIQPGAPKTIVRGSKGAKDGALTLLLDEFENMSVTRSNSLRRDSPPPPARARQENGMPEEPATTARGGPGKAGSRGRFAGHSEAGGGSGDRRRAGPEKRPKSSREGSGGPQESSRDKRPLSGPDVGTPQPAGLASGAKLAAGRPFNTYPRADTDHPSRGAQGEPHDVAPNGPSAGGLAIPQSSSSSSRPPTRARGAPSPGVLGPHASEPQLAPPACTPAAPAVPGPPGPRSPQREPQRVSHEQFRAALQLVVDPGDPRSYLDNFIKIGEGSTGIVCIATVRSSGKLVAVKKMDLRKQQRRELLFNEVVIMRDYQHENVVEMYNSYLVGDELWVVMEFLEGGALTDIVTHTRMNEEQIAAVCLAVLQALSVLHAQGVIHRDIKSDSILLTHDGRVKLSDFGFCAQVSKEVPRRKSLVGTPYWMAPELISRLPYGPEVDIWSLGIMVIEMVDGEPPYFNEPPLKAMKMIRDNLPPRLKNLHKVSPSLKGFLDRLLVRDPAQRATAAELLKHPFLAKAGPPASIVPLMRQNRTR

[21] = biological target: Mast/stem cell growth factor receptor Kit (Homo sapiens) (UniProt P10721); experiment: Inhibition of KIT at 1 uM
Chain of Mast/stem cell growth factor receptor Kit (Homo sapiens) (P10721 whole entry): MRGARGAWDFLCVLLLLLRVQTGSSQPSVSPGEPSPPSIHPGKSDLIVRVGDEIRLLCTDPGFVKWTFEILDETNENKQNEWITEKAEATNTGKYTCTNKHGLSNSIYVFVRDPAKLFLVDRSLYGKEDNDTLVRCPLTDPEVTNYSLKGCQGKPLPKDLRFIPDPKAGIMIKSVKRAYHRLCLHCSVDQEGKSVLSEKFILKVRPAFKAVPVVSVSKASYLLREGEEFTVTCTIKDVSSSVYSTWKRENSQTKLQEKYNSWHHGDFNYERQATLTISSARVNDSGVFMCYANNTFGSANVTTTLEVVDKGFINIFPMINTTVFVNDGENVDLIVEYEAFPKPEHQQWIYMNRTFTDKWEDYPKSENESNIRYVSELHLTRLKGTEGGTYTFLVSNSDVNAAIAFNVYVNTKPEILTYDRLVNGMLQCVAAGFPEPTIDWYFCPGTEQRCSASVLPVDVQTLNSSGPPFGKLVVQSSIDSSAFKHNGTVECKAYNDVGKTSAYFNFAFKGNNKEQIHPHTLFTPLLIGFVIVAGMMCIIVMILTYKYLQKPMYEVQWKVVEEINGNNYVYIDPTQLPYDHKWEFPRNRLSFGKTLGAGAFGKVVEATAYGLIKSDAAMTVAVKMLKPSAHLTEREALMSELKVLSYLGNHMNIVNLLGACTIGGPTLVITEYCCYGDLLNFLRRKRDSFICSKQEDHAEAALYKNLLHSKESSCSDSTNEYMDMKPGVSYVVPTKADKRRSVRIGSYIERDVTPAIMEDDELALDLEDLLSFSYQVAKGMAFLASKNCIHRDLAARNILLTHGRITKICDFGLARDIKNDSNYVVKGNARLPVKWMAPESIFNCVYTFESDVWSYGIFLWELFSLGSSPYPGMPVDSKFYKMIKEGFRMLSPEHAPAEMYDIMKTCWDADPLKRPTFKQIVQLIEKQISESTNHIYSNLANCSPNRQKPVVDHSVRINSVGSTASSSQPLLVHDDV

[22] = biological target: Calcium/calmodulin-dependent protein kinase type II subunit alpha (Homo sapiens) (UniProt Q9UQM7); experiment: Inhibition of CAMK2A at 1 uM
Chain of Calcium/calmodulin-dependent protein kinase type II subunit alpha (Homo sapiens) (Q9UQM7 whole entry): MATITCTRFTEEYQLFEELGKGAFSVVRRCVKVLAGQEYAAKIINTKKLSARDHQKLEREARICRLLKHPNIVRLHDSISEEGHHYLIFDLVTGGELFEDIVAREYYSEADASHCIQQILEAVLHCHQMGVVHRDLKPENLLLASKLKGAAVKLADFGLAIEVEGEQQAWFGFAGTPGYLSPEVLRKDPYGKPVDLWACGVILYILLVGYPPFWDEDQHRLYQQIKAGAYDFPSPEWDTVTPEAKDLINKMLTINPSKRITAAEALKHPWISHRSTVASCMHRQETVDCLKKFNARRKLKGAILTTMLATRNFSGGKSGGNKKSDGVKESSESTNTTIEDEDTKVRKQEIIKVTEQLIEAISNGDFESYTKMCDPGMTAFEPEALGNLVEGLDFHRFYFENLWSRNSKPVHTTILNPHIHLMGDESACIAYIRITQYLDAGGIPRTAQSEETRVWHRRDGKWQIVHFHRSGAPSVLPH
Summary of the method: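 Competition binding screen across a kinase panel with compound at 1 μM. Read-out is % competition. Kinases not hit at this concentration were scored '<50'. No Kd was determined for hits.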

[23] = biological target: Ribosomal protein S6 kinase alpha-2 (Homo sapiens) (UniProt Q15349); experiment: Inhibition of RPS6KA2 Kin.Dom. 1 at 1 uM
Chain of Ribosomal protein S6 kinase alpha-2 (Homo sapiens) (Q15349 whole entry): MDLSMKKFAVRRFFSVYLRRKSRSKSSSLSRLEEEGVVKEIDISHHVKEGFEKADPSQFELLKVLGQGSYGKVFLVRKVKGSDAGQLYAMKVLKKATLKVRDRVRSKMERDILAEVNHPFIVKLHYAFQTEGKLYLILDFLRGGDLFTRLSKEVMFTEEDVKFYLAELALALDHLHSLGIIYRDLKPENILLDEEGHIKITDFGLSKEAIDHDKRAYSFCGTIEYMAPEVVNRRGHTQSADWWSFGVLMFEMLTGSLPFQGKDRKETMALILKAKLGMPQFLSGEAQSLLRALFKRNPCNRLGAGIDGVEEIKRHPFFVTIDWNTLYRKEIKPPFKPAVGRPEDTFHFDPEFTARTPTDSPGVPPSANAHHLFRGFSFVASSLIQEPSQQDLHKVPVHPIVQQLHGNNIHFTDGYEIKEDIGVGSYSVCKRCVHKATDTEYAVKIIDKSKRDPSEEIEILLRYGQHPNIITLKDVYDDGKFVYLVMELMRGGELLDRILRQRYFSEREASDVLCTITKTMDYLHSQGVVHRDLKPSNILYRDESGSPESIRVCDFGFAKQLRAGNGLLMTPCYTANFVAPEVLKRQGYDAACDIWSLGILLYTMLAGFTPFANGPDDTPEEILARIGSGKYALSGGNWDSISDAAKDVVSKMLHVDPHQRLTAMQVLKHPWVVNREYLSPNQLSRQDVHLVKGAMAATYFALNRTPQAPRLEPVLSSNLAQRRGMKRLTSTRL

[24] = biological target: Tyrosine-protein kinase Fgr (Homo sapiens) (UniProt P09769); experiment: Inhibition of FGR at 1 uM
Chain of Tyrosine-protein kinase Fgr (Homo sapiens) (P09769 2-529 limits assumed): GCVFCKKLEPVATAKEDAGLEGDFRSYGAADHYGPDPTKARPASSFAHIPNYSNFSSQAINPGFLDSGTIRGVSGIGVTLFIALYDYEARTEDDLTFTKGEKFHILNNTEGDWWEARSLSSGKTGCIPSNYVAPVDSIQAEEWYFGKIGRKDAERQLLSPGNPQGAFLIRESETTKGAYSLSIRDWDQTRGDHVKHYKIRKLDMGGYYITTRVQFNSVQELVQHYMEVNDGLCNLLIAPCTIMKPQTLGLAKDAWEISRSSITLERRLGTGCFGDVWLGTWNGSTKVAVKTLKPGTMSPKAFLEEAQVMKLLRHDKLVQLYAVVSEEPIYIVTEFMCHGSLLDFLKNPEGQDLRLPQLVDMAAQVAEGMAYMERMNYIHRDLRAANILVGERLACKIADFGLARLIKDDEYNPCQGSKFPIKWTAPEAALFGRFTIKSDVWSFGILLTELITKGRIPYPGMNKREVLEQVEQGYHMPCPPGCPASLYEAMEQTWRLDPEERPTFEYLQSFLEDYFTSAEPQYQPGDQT

Row | SMILES | Activity (NCI-H460 [1]) | Activity (HeLa [2]) | Activity (HCT-116) [%] | Activity (HeLa [3]) [%] | Activity (A2058 [4]) [%] | Activity (HeLa [5]) | inhibition [6] | Activity (HeLa [7]) [%] | Activity (MDA-MB-453) | IC50 [8] [µM] | Activity (HeLa [9]) [%] | Activity [10] | Activity (HeLa [11]) [%] | Activity (HeLa [12]) | Activity [13] [%] | Activity (A2058 [14]) | Activity (HeLa [15]) | Time (A2058 [16]) [h] | IC50 (SW480) [µM] | Activity (HeLa [17]) [%] | also measured
1 | COc1cccc(C(=O)c2sc(Nc3ccc(N4CCN(C(C)C)CC4)cc3)nc2N)c1 | Toxic | Active | 4 | 14 | 69 | Active | Active | 0 | Toxic | > 20 | 12 | inactive | 56 | inactive | 11 | inactive | Active | 10 | 1.06 | 6 | Activity (HeLa [18]): 7%; IC50 (NCI-H460 [19]): 1.14 µM
2 | CN1CCN(c2ccc(Nc3nc(N)c(C(=O)c4ccc5c(c4)OCCO5)s3)cc2)CC1 | Toxic | Active | 4 | 14 | 69 | Active | Active | 0 | Toxic | > 20 | 12 | inactive | 56 | inactive | 11 | inactive | Active | 10 | 3.67 | 6 | inhibition [20]: < 50%; inhibition [21]: < 50%; inhibition [22]: < 50%; inhibition [23]: < 50%; inhibition [24]: < 50%; Activity (HeLa [18]): 7%; IC50 (NCI-H460 [19]): 8.12 µM
